Reference: ChEMBL document CHEMBL1129967, “3'-Chloro-3 alpha-(diphenylmethoxy)tropane but not 4'-chloro-3 alpha-(diphenylmethoxy)tropane produces a cocaine-like behavioral profile” (J Med Chem, 1997)

Experiments:
[1] = target: Sodium-dependent dopamine transporter (Rattus norvegicus) (UniProt P23977); assay: Selectivity ratio for [3H]-DA uptake inhibition to DAT binding; format: functional
[2] = target: Sodium-dependent serotonin transporter (Rattus norvegicus) (UniProt P31652); assay: Percent inhibition at 10 uM for displacement of [3H]- citalopram binding at the serotonin transporter (5HTT).
Sodium-dependent serotonin transporter (Rattus norvegicus), sequence (P31652 whole entry): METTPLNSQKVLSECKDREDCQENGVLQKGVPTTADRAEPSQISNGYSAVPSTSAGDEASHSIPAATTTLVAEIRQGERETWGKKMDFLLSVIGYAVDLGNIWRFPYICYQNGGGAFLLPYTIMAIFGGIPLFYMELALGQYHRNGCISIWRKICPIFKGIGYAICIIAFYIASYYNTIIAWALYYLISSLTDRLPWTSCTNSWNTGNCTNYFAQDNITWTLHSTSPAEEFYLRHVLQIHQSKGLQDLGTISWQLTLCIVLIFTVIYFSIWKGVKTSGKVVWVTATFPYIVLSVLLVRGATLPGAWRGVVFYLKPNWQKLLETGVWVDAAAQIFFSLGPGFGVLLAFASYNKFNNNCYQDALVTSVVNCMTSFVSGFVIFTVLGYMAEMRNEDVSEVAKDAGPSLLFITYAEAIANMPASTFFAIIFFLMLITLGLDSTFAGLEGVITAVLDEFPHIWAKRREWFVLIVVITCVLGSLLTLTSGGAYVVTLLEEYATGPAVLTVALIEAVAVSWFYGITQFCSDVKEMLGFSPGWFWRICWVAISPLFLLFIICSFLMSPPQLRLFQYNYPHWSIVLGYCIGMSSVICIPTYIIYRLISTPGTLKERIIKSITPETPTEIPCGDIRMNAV
Summary of the method: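 Run by a contract screening service under a published method: [3H]citalopram at 0.7 nM final concentration.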

[3] = target: T1, Sodium-dependent dopamine transporter (Rattus norvegicus, UniProt P23977); assay: Displacement of [3H]WIN-35428 binding to the dopamine transporter (DAT) in Rat Caudate Putamen
T1 sequence (P23977 whole entry): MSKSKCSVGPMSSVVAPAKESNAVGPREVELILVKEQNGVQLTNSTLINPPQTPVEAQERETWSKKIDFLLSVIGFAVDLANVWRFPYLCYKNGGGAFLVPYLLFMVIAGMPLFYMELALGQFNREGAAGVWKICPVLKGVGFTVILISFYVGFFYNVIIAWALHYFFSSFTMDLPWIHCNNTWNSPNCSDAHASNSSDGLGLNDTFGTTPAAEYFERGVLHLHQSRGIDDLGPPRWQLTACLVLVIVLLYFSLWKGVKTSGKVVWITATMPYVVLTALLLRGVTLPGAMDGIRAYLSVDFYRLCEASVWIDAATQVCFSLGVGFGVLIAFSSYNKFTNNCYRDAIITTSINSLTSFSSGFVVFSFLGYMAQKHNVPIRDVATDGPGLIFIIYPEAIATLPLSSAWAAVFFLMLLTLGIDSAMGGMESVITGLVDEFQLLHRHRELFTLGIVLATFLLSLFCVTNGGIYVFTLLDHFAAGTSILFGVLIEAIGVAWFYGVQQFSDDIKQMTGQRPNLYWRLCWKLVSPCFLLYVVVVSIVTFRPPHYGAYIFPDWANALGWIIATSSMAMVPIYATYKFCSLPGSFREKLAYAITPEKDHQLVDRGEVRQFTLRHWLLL

[4] = target: T1, Sodium-dependent dopamine transporter; assay: [3H]-Dopamine uptake inhibition in rat caudate putamen; format: functional, tissue-based
Summary of the method: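 Rat caudate putamen chopped into 225 μm slices, in oxygenated Krebs-HEPES at 37 °C. Filtered, tracer extracted with methanol/HCl and counted; filter blank subtracted. IC50 from the linear portion of the concentration–response curve by linear regression.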

[5] = target: Norepinephrine transporter (Rattus norvegicus) (UniProt Q9WTR4); assay: Percent inhibition at 10 uM for displacement of [3H]- desmethylimipramine binding at the norepinephrine transporter (NET) in rat cortex.
Norepinephrine transporter (Rattus norvegicus), sequence (Q9WTR4 as listed by the source): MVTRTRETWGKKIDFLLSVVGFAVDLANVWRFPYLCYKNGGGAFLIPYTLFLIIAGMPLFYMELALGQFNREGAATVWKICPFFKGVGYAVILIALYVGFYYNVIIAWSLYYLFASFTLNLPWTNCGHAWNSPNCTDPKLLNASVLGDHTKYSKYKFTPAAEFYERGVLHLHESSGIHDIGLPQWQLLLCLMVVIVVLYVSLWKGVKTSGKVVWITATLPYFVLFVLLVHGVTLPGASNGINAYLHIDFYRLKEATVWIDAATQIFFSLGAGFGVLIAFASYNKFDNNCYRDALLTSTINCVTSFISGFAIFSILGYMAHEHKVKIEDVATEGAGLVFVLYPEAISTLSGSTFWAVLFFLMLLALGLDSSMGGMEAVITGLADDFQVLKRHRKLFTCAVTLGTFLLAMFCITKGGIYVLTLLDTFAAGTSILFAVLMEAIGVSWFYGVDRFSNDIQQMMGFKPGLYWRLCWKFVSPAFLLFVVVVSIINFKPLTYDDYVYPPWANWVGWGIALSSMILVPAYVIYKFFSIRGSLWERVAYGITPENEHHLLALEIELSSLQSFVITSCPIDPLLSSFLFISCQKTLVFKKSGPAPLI
Summary of the method: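 Run by a contract screening service under a published method: [3H]desmethylimipramine at 3.0 nM final concentration.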

[6] = target: T2, Muscarinic acetylcholine receptor M1 (Rattus norvegicus, UniProt P08482); assay: Displacement of [3H]pirenzepine binding at Muscarinic acetylcholine receptor M1 in rat brain P2 membranes.; format: cell membranes, Membrane
T2 sequence (P08482 whole entry): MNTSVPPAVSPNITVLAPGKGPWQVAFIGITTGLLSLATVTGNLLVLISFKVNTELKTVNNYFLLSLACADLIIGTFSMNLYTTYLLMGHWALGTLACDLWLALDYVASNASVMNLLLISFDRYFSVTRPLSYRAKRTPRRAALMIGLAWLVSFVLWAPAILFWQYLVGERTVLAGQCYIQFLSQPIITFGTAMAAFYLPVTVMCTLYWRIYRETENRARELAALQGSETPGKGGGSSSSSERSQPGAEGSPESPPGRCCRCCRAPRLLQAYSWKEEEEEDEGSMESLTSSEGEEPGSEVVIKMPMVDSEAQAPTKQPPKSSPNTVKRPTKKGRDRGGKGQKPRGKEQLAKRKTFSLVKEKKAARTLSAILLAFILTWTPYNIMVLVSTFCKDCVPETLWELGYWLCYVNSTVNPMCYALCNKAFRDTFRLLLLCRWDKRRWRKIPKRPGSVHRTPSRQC
Summary of the method: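 Rat brain P2 membranes (0.3 mg protein) in 50 mM Tris-HCl pH 7.4 with 5 mM MgCl2 and 5 nM [3H]pirenzepine. Nine competitor concentrations (0.03–300 nM), 60 min at 37 °C, filtered. Nonspecific binding defined with 10 μM QNB.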

Sodium-dependent dopamine transporter (Rattus norvegicus), sequence (P23977 whole entry): as the sequence (P23977 whole entry) above

`CN1[C@@H]2CC[C@H]1C[C@@H](OC(c1ccccc1)c1ccccc1N)C2` (some centres not stated) [AMINOBENZTROPINE] showed a Selectivity ratio [1] of 0.2, an I [2] of 16% and a Ki [3] of 1840 nM. It also gave an IC50 [4] of 373 nM, an I [5] of 14% and a Ki [6] of 1.12 nM.

Work on `CN1[C@@H]2CC[C@H]1C[C@@H](OC(c1ccccc1)c1cccc(C(F)(F)F)c1)C2` (some centres not stated) yielded a Selectivity ratio [1] of 2.4, an I [2] of 59.8% and a Ki [3] of 187 nM. It also gave an IC50 [4] of 457 nM, an I [5] of 78.5% and a Ki [6] of 2.52 nM.

`CN1C2CCC1CC(OC(c1ccccc1)c1ccc(Cl)cc1)C2` (configuration not stated) showed a Selectivity ratio [1] of 3.8, an I [2] of 34% and an I [5] of 32%. It also gave a Ki [6] of 1.48 nM.

With `CN1[C@@H]2CC[C@H]1C[C@@H](OC(c1ccccc1)c1ccccc1F)C2` (some centres not stated) the Selectivity ratio [1] was 2.8, the I [2] was 22.3% and the Ki [3] was 50 nM. The IC50 [4] was 140 nM, the I [5] was 17.8% and the Ki [6] was 0.43 nM.

Work on `CN1[C@@H]2CC[C@H]1C[C@@H](OC(c1ccccc1)c1cccc(Cl)c1)C2` (some centres not stated) yielded a Selectivity ratio [1] of 10.6, an I [2] of 24.5% and a Ki [3] of 21.6 nM. For the same compound, the IC50 [4] was 228 nM, the I [5] was 74.7% and the Ki [6] was 0.98 nM.

Work on `Cc1ccccc1C(O[C@H]1C[C@H]2CC[C@@H](C1)N2C)c1ccccc1` (some centres not stated) yielded a Selectivity ratio [1] of 3.9, an I [2] of 35.7% and a Ki [3] of 309 nM. It also gave an IC50 [4] of 1200 nM, an I [5] of 66.5% and a Ki [6] of 0.5 nM.

`CN1[C@@H]2CC[C@H]1C[C@@H](OC(c1ccccc1)c1ccccc1Cl)C2` (some centres not stated) was tested, and the Selectivity ratio [1] was 4.4, the I [2] was 55.4% and the Ki [3] was 228 nM. For the same compound, the IC50 [4] was 997 nM, the I [5] was 76.1% and the Ki [6] was 0.41 nM.

Work on `CN1[C@@H]2CC[C@H]1C[C@@H](OC(c1ccccc1)c1cccc(F)c1)C2` (some centres not stated) yielded a Selectivity ratio [1] of 3.7, an I [2] of 42.2% and a Ki [3] of 68.5 nM. The IC50 [4] was 250 nM, the I [5] was 82.4% and the Ki [6] was 0.6 nM.

In the case of `CN1[C@@H]2CC[C@H]1C[C@@H](OC(c1cccc(F)c1)c1cccc(F)c1)C2`, the Selectivity ratio [1] is reported as 8.6, the I [2] is reported as 72.6% and the Ki [3] is reported as 47.4 nM. For the same compound, the IC50 [4] was 407 nM, the I [5] was 75.6% and the Ki [6] was 0.85 nM.
